Reference: ChEMBL document CHEMBL3259681, “Structure-activity relationship refinement and further assessment of 4-phenylquinazoline-2-carboxamide translocator protein ligands as antiproliferative agents in human glioblastoma tumors” (J Med Chem, 2014)
Active and inactive are the calls of the source. The calls are words filed in the database; no cut-off is given here.

Key:
Translocator protein = Translocator protein (Rattus norvegicus, UniProt P16257); assay: Displacement of [3H]PK11195 from TSPO in rat kidney mitochondrial membranes; format: cell membranes
Sequence of Translocator protein (P16257 whole entry, looked up): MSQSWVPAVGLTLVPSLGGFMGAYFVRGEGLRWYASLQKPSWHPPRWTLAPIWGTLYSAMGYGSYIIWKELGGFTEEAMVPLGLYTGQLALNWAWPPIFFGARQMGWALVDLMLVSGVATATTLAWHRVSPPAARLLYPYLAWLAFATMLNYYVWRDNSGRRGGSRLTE

Homo sapiens [1] = organism: Homo sapiens; assay: Binding affinity to Central-type benzodiazepine receptor (unknown origin)
[2] = molecular target: Receptor-type tyrosine-protein kinase FLT3 (Homo sapiens) (UniProt P36888); assay: Inhibition of human FLT-3 kinase at 1 uM
[3] = molecular target: Receptor-type tyrosine-protein kinase FLT3 (Homo sapiens) (UniProt P36888); assay: Inhibition of human FLT-3 kinase at 10 uM
[4] = molecular target: Platelet-derived growth factor receptor alpha (Homo sapiens) (UniProt P16234); assay: Inhibition of human PDGFRalpha kinase at 1 uM
Sequence of Platelet-derived growth factor receptor alpha (Homo sapiens) (P16234 whole entry): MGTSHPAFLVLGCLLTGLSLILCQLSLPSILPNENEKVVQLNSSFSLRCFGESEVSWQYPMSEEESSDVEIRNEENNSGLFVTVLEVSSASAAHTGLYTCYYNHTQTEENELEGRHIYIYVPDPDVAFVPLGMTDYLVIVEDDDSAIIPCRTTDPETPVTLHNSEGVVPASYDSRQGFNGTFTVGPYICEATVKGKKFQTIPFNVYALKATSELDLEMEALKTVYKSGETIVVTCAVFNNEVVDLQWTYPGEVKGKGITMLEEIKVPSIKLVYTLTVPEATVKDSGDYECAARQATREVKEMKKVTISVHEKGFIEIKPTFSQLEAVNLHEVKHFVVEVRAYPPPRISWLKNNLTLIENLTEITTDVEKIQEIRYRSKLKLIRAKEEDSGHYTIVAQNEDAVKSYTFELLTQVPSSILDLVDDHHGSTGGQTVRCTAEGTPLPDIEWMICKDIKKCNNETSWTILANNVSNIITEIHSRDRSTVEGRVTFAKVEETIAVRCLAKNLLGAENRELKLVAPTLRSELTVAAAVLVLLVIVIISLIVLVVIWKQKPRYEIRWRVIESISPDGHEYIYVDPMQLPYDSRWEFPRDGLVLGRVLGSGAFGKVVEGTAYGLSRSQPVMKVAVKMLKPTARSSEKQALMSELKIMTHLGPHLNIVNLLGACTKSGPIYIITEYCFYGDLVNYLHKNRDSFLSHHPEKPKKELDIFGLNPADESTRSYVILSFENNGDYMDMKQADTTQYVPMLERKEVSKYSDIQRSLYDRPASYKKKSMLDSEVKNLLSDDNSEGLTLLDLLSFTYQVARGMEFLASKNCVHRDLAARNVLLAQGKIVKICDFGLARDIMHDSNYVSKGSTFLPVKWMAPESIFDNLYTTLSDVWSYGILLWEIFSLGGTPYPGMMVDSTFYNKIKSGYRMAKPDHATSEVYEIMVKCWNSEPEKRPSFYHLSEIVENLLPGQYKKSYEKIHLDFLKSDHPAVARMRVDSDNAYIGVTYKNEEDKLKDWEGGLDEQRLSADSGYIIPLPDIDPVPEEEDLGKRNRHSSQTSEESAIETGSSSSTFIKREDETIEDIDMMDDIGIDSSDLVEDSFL

[5] = molecular target: Vascular endothelial growth factor receptor 2 (Homo sapiens) (UniProt P35968); assay: Inhibition of human KDR kinase at 1 uM
[6] = molecular target: Vascular endothelial growth factor receptor 2 (Homo sapiens) (UniProt P35968); assay: Inhibition of human KDR kinase at 10 uM
[7] = molecular target: Receptor tyrosine-protein kinase erbB-2 (Homo sapiens) (UniProt P04626); assay: Inhibition of human HER2/ErbB2 kinase at 1 uM
[8] = molecular target: Receptor tyrosine-protein kinase erbB-2 (Homo sapiens) (UniProt P04626); assay: Inhibition of human HER2/ErbB2 kinase at 10 uM
[9] = molecular target: Vascular endothelial growth factor receptor 1 (Homo sapiens) (UniProt P17948); assay: Inhibition of human FLT-1 kinase at 1 uM
Sequence of Vascular endothelial growth factor receptor 1 (Homo sapiens) (P17948 whole entry): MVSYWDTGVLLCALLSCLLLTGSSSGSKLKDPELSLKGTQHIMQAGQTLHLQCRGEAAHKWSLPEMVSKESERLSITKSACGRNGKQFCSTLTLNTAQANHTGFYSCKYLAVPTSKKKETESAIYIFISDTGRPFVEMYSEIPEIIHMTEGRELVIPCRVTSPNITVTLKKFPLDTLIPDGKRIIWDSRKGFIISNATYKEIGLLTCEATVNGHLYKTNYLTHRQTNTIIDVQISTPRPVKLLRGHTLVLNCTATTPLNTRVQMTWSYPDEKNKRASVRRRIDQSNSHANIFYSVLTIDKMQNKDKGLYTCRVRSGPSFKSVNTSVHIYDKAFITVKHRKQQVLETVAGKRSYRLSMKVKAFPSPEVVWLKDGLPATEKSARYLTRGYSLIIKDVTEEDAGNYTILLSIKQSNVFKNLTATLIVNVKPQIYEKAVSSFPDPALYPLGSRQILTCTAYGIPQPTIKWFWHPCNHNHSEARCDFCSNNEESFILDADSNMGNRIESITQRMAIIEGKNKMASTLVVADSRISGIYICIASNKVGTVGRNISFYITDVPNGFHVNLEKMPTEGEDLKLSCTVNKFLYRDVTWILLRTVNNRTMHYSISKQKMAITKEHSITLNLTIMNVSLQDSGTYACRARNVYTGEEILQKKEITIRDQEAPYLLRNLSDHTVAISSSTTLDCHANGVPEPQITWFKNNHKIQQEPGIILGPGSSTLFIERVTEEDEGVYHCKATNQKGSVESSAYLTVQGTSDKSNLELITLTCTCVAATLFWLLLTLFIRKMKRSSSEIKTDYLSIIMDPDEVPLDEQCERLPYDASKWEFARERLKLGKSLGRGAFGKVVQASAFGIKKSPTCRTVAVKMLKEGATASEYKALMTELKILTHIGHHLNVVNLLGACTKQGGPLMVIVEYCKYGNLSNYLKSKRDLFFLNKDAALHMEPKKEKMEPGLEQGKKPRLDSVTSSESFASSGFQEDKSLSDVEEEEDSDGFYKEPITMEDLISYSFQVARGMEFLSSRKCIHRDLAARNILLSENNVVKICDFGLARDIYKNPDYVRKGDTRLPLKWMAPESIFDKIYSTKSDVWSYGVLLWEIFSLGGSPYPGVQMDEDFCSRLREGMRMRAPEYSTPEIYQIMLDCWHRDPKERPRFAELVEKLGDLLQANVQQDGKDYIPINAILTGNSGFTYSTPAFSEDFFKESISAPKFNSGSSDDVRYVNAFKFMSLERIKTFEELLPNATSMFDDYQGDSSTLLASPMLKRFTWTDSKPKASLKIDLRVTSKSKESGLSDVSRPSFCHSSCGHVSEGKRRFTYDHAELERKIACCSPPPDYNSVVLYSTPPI

[10] = molecular target: Vascular endothelial growth factor receptor 1 (Homo sapiens) (UniProt P17948); assay: Inhibition of human FLT-1 kinase at 10 uM
Homo sapiens [11] = organism: Homo sapiens; assay: Cytotoxicity against human U-343 MGa cells assessed as decrease in cell viability at 50 uM after 24 hrs by colorimetric viability MTS assay; format: functional, cell-based
Procedure, shortened: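 U343 cells in MEM with 10% FBS were seeded ~4.5 × 10³/well and grown 24 h. They were then exposed 24 h to 50 μM compound in complete medium; DMSO or EtOH vehicle was ≤1%. Viable cells were read by MTS colorimetric conversion as percent of vehicle control. Measurements in duplicate; mean ± SEM of three determinations.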

[12] = (§1) Cytotoxicity against human U-343 MGa cells assessed as inhibition of cell survival after 24 hrs by colorimetric viability MTS assay; format: functional, cell-based
Procedure, shortened: (§2)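 U343 cells were seeded ~4.5 × 10³/well, grown 24 h, then treated 24 h with 10 nM–100 μM compound; vehicle (DMSO or EtOH) was ≤1%. Viability by MTS conversion relative to control (100%). IC50 was taken as the concentration giving half-maximal survival inhibition. Duplicates, ≥3 experiments, mean ± SEM.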

Homo sapiens [13] = organism: Homo sapiens; assay: as §1; format: functional, cell-based; procedure, shortened: as §2
Homo sapiens [14] = organism: Homo sapiens; assay: Induction of mitochondrial membrane depolarization in human U-343 MGa cells at 10 uM after 5 hrs by cell fluo-analyzer relative to control; format: functional, cell-based
Procedure, shortened: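 U343 cells were seeded ~60 × 10³/well, grown 24 h, then treated 5 h with 10 μM compound; CCCP 3 μM for 15 min served as depolarized control. Floating and adherent cells were pooled and stained with MitoPotential dye for 20 min at rt, then 7-AAD for 5 min. Percent live, depolarized and dead cells was read on a Muse cytometer.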

Homo sapiens [15] = organism: Homo sapiens; assay: Agonist activity at GPCR in human U-343 MGa cell membrane assessed as increase in basal [35S]GTPgamma binding at 0.1 nM; format: functional, cell membranes
Homo sapiens [16] = organism: Homo sapiens; assay: Agonist activity at GPCR in human U-343 MGa cell membrane assessed as increase in basal [35S]GTPgamma binding at 100 uM; format: functional, cell membranes
[17] = molecular target: Tyrosine-protein kinase ABL1 (Homo sapiens) (UniProt P00519); assay: Inhibition of human Abl kinase at 1 uM
Sequence of Tyrosine-protein kinase ABL1 (Homo sapiens) (P00519 whole entry): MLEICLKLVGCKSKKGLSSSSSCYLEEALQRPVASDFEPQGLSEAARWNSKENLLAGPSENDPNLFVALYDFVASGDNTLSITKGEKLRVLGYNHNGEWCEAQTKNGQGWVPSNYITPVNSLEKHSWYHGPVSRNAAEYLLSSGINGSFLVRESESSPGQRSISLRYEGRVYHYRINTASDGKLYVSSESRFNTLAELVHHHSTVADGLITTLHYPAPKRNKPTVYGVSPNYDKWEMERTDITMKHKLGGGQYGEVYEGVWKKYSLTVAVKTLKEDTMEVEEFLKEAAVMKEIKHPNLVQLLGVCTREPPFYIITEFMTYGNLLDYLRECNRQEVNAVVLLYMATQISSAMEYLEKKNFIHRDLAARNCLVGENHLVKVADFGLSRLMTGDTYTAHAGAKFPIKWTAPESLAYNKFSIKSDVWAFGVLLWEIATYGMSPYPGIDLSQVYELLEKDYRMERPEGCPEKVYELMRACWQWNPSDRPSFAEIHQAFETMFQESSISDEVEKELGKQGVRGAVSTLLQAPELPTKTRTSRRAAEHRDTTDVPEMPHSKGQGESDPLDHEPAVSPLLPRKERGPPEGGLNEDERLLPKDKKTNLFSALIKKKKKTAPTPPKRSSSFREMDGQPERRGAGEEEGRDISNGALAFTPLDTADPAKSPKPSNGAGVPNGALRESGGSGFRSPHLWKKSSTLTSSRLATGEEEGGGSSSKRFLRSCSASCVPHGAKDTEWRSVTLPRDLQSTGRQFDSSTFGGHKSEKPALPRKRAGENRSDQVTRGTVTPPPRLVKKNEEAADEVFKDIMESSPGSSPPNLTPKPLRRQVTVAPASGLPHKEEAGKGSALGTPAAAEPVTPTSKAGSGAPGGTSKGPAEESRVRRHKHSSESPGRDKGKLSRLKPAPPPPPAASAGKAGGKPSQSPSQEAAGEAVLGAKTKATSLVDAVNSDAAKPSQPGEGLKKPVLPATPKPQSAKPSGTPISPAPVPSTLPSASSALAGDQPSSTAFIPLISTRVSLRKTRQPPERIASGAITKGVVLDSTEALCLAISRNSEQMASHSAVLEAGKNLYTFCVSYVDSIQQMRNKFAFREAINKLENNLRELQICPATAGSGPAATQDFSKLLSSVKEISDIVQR

[18] = molecular target: Tyrosine-protein kinase ABL1 (Homo sapiens) (UniProt P00519); assay: Inhibition of human Abl kinase at 10 uM
[19] = molecular target: Mast/stem cell growth factor receptor Kit (Homo sapiens) (UniProt P10721); assay: Inhibition of human c-kit kinase at 1 uM
[20] = molecular target: Mast/stem cell growth factor receptor Kit (Homo sapiens) (UniProt P10721); assay: Inhibition of human c-kit kinase at 10 uM
[21] = molecular target: Epidermal growth factor receptor (Homo sapiens) (UniProt P00533); assay: Inhibition of human EGFR kinase at 1 uM
[22] = molecular target: Epidermal growth factor receptor (Homo sapiens) (UniProt P00533); assay: Inhibition of human EGFR kinase at 10 uM
[23] = molecular target: Platelet-derived growth factor receptor alpha (Homo sapiens) (UniProt P16234); assay: Inhibition of human PDGFRalpha kinase at 10 uM
[24] = molecular target: Platelet-derived growth factor receptor beta (Homo sapiens) (UniProt P09619); assay: Inhibition of human PDGFRbeta kinase at 1 uM
[25] = molecular target: Platelet-derived growth factor receptor beta (Homo sapiens) (UniProt P09619); assay: Inhibition of human PDGFRbeta kinase at 10 uM
[26] = molecular target: Protein kinase C beta type (Homo sapiens) (UniProt P05771); assay: Inhibition of human PKCbeta1 at 1 uM
Sequence of Protein kinase C beta type (Homo sapiens) (P05771 2-671 limits assumed): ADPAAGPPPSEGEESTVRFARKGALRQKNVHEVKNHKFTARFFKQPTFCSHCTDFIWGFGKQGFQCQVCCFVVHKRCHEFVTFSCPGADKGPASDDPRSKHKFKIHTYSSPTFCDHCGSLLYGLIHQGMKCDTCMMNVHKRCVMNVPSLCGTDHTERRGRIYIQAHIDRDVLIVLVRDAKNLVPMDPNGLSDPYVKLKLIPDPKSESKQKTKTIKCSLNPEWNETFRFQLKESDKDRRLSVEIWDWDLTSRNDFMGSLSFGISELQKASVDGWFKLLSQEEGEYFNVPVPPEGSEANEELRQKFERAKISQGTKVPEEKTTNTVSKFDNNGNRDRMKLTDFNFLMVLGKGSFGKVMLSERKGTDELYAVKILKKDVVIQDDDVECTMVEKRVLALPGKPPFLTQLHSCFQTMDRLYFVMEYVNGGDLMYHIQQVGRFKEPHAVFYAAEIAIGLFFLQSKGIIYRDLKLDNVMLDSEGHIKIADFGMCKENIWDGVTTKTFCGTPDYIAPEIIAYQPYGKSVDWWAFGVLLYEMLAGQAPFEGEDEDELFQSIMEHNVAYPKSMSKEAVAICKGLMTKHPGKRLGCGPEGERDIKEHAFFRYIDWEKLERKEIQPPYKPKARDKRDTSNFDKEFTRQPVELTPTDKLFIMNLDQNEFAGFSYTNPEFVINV

[27] = molecular target: Protein kinase C beta type (Homo sapiens) (UniProt P05771); assay: Inhibition of human PKCbeta1 at 10 uM
[28] = molecular target: Protein kinase C beta type (Homo sapiens) (UniProt P05771); assay: Inhibition of human PKCbeta2 at 1 uM
[29] = molecular target: Protein kinase C beta type (Homo sapiens) (UniProt P05771); assay: Inhibition of human PKCbeta2 at 10 uM
[30] = molecular target: Proto-oncogene tyrosine-protein kinase receptor Ret (Homo sapiens) (UniProt P07949); assay: Inhibition of human Ret kinase at 1 uM
[31] = molecular target: Proto-oncogene tyrosine-protein kinase receptor Ret (Homo sapiens) (UniProt P07949); assay: Inhibition of human Ret kinase at 10 uM
[32] = molecular target: Serine/threonine-protein kinase mTOR (Homo sapiens) (UniProt P42345); assay: Inhibition of human mTOR kinase at 1 uM
[33] = molecular target: Serine/threonine-protein kinase mTOR (Homo sapiens) (UniProt P42345); assay: Inhibition of human mTOR kinase at 10 uM
[34] = molecular target: Translocator protein (Rattus norvegicus) (UniProt P16257); assay: Displacement of [3H]PK11195 from TSPO in rat kidney mitochondrial membranes at 1 uM; format: cell membranes
Sequence of Translocator protein (Rattus norvegicus) (P16257 whole entry, looked up): as the sequence (P16257 whole entry, looked up) above
Procedure, shortened: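 Competition binding against 0.6 nM [³H]PK11195 in crude rat kidney mitochondrial membranes, 50 mM Tris–HCl pH 7.4. Six compound concentrations spanning 0.05 nM–20 μM, each in triplicate. IC50 from displacement curves, converted to Ki by Cheng–Prusoff. Percent inhibition taken at 1 μM. Values are mean ± SEM of three determinations.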

[35] = Cytotoxicity against human U-343 MGa cells assessed as inhibition of cell survival at 100 uM after 24 hrs by colorimetric viability MTS assay; format: functional; procedure, shortened: as §2
Homo sapiens [36] = organism: Homo sapiens; assay: Induction of mitochondrial membrane depolarization in human U-343 MGa cells at 3 uM for 15 mins by cell fluo-analyzer relative to control; format: functional, cell-based
Procedure, shortened: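 U343 cells were grown at 37 °C and 5% CO₂ in EMEM with 10% FBS, seeded at ~60 × 10³ cells/well and grown 24 h. They were then exposed to the uncoupler as a depolarized positive control. Floating and adherent cells were pooled and stained with MitoPotential dye (20 min, rt), then with 7-AAD (5 min). The Muse cytometer gave % live, depolarized and dead cells.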

CCN(Cc1ccc(C(=O)O)cc1)C(=O)c1nc(-c2ccccc2)c2ccccc2n1 showed a Ki (Translocator protein) of 719 nM.

With CCN(Cc1ccccc1)C(=O)c1nc(-c2ccccc2)c2ccccc2n1 the Ki (Translocator protein) was 1.13 nM.

CCN(Cc1ccccc1)C(=O)c1nc(-c2ccccc2Cl)c2ccccc2n1 gave a Ki (Translocator protein) of 0.235 nM.

CN(Cc1ccccc1)C(=O)c1nc(-c2ccccc2F)c2ccccc2n1 gave a Ki (Translocator protein) of 1.11 nM.

For CCCCCN(CCCCC)C(=O)c1nc(-c2ccccc2)c2ccccc2n1, the Activity (Homo sapiens [1]) was “inactive”.

For CCN(Cc1ccc(C)cc1)C(=O)c1nc(-c2ccccc2F)c2ccccc2n1, the Ki (Translocator protein) was 0.6 nM.

For CCCCCCN(CCCCCC)C(=O)c1nc(-c2ccccc2)c2cc(Cl)ccc2n1, the Activity (Homo sapiens [1]) was “inactive”.

Molecule CCN(Cc1ccccc1)C(=O)c1nc(-c2ccccc2)c2cc(Cl)ccc2n1 has a Ki (Translocator protein) of 24.3 nM.

In the case of CCN(Cc1ccccc1)C(=O)c1nc(-c2ccccc2F)c2ccccc2n1, the Ki (Translocator protein) is reported as 0.888 nM.

With CCN(Cc1ccc(C)cc1)C(=O)c1nc(-c2ccccc2Cl)c2ccccc2n1 the inhibition [2] was “inactive”, the inhibition [3] was “inactive” and the inhibition [4] was “inactive”. The inhibition [5] was “inactive”, the inhibition [6] was “inactive” and the inhibition [7] was “inactive”. For the same molecule, the inhibition [8] was “inactive”, the inhibition [9] was “inactive” and the inhibition [10] was “inactive”. The Ki (Translocator protein) was 0.489 nM, the inhibition (Homo sapiens [11]) was “Active” and the IC50 [12] was 15100 nM. For the same molecule, the inhibition (Homo sapiens [13]) was “Dose-dependent effect”, the Activity (Homo sapiens [14]) was “Active” and the Activity (Homo sapiens [15]) was “inactive”. For the same molecule, the Activity (Homo sapiens [16]) was “inactive”, the inhibition [17] was “inactive” and the inhibition [18] was “inactive”. The inhibition [19] was “inactive”, the inhibition [20] was “inactive” and the inhibition [21] was “inactive”. For the same molecule, the inhibition [22] was “inactive”, the inhibition [23] was “inactive” and the inhibition [24] was “inactive”. For the same molecule, the inhibition [25] was “inactive”, the inhibition [26] was “inactive” and the inhibition [27] was “inactive”. For the same molecule, the inhibition [28] was “inactive”, the inhibition [29] was “inactive” and the inhibition [30] was “inactive”. The inhibition [31] was “inactive”, the inhibition [32] was “inactive” and the inhibition [33] was “inactive”.

For CCN(Cc1ccc(OC)cc1)C(=O)c1nc(-c2ccccc2)c2ccccc2n1, the Ki (Translocator protein) was 2.77 nM.

With CCC(C)N(C)C(=O)c1nc(-c2ccc(Cl)cc2)c2ccccc2n1 (stereo not given) the Activity (Homo sapiens [1]) was “inactive”.

In the case of CCC(C)N(C)C(=O)c1nc(-c2ccccc2Cl)c2ccccc2n1 (stereo not given), the Activity (Homo sapiens [1]) is reported as “inactive”.

Work on CCOC(=O)c1ccc(CN(CC)C(=O)c2nc(-c3ccccc3)c3ccccc3n2)cc1 yielded a Ki (Translocator protein) of 3.65 nM.

For CCCCCCN(CCCCCC)C(=O)c1nc(-c2ccccc2Cl)c2ccccc2n1, the Activity (Homo sapiens [1]) was “inactive”.

CN(Cc1ccccc1)C(=O)c1nc(-c2ccccc2)c2ccccc2n1 showed a Ki (Translocator protein) of 3.99 nM.

With CCC(C)N(C)C(=O)c1nc(-c2ccccc2)c2ccccc2n1 (stereo not given) the Activity (Homo sapiens [1]) was “inactive”.

Molecule CCN(Cc1ccc(C)cc1)C(=O)c1nc(-c2ccccc2)c2ccccc2n1 has a Ki (Translocator protein) of 2.57 nM.

In the case of O=C(NCc1ccccc1)c1nc(-c2ccccc2)c2ccccc2n1, the inhibition [34] is reported as 41%.

In the case of CCCCCCN(CCCCCC)C(=O)c1nc(-c2ccc(Cl)cc2)c2ccccc2n1, the Activity (Homo sapiens [1]) is reported as “inactive”.

For CCC(C)N(C)C(=O)c1cc2ccccc2c(-c2ccccc2Cl)n1 (stereo not given) [PK-11195], the inhibition at 100 µM [35] was 40% and the Activity (Homo sapiens [14]) was “Active”.

In the case of CCN(Cc1ccccc1)C(=O)c1nc(-c2ccc(F)cc2)c2ccccc2n1, the Ki (Translocator protein) is reported as 1.68 nM.

Work on CCN(Cc1ccccc1)C(=O)c1nc(-c2ccc(Cl)cc2)c2ccccc2n1 yielded a Ki (Translocator protein) of 0.762 nM.

Work on O=C(NCc1ccccc1)c1nc(-c2ccccc2Cl)c2ccccc2n1 yielded an inhibition [34] of 16%.

Work on CN(Cc1ccccc1)C(=O)c1nc(-c2ccc(Cl)cc2)c2ccccc2n1 yielded a Ki (Translocator protein) of 6.12 nM.

Molecule CCN(Cc1ccccc1)C(=O)c1nc(-c2ccc(C)cc2)c2ccccc2n1 has a Ki (Translocator protein) of 1.49 nM.

Work on CCN(Cc1ccc([N+](=O)[O-])cc1)C(=O)c1nc(-c2ccccc2)c2ccccc2n1 yielded a Ki (Translocator protein) of 4.2 nM.

With CCN(Cc1ccc(O)cc1)C(=O)c1nc(-c2ccccc2)c2ccccc2n1 the Ki (Translocator protein) was 8.76 nM.

CN(Cc1ccccc1)C(=O)c1cc2ccccc2c(-c2ccccc2Cl)n1 gave a Ki (Translocator protein) of 0.442 nM.

With N#CC(C#N)=NNc1cccc(Cl)c1 the Activity (Homo sapiens [36]) was “Active”.

In the case of CCCCCCN(CCCCCC)C(=O)c1nc(-c2ccccc2)c2ccccc2n1, the Activity (Homo sapiens [1]) is reported as “inactive”, the inhibition (Homo sapiens [11]) is reported as “Active” and the IC50 [12] is reported as 17700 nM. The inhibition (Homo sapiens [13]) was “Dose-dependent effect” and the Activity (Homo sapiens [14]) was “Active”.

In the case of CCC(C)N(C)C(=O)c1nc(-c2ccccc2)c2cc(Cl)ccc2n1 (stereo not given), the Activity (Homo sapiens [1]) is reported as “inactive”.

With CCCCN(CCCC)C(=O)c1nc(-c2ccccc2)c2ccccc2n1 the Activity (Homo sapiens [1]) was “inactive”.
